Published values gathered from unrelated publications.
Lines come from different studies, so protocols differ.
OPRD1: Delta-type opioid receptor (OPRD1, Homo sapiens, UniProt P41143)
CA2: Carbonic anhydrase 2 (CA2, Homo sapiens, UniProt P00918)

COc1ccc2[nH]c(C)c(CC[N+](C)(C)C)c2c1
Ki (5-hydroxytryptamine receptor 3A (HTR3A, Homo sapiens, UniProt P46098); ligand displacement, radioligand): ~2600 nM

CS(=O)(=O)c1ccc(C(=O)N[C@H]2CC[C@@]3(O)[C@H]4Cc5ccc(O)c6c5[C@@]3(CCN4CC3CC3)[C@H]2O6)s1
Ki (OPRD1; ligand displacement, radioligand; cell membranes): 27 nM

O=C1CCc2ccccc2O1
Ki (Carbonic anhydrase (Vibrio cholerae serotype O1, UniProt Q9KMP6); enzyme activity, inhibitor, stopped-flow): 8900 nM

COC(=O)c1cc(N(C)C(=O)c2ccn3ncc(-c4ccc(C(=O)O)cc4)c3c2)ccc1Cl
IC50 (Receptor tyrosine-protein kinase erbB-2 (ERBB2, Homo sapiens, UniProt P04626); enzyme activity, inhibitor): > 30000 nM

COc1ccc(S(=O)(=O)Oc2ccc(C=NNC(=O)c3ccc(F)cc3)cc2OC)cc1
IC50 (CA2; enzyme activity, inhibitor, absorbance): 23.2 nM

CNC(=O)c1ccc(-c2cnn3ccc(C(=O)N(C)c4ccc(Cl)c(C(=O)OC)c4)cc23)cc1
IC50 (Tyrosine-protein kinase ABL1 (ABL1, Homo sapiens, UniProt P00519); enzyme activity, inhibitor): > 30000 nM

COc1ccc(S(=O)(=O)Oc2cc(OC)ccc2C=NNC(=O)c2ccc(F)cc2)cc1
IC50 (CA2; enzyme activity, inhibitor, absorbance): 141 nM

O=C(N[C@H]1CC[C@@]2(O)[C@H]3Cc4ccc(O)c5c4[C@@]2(CCN3CC2CC2)[C@H]1O5)c1ccc(F)s1
Ki (OPRD1; ligand displacement, radioligand; cell membranes): 31.4 nM
